Screening data: PubChem BioAssay, Broad Institute
The list is not random: actives were taken first. Their share in the collection is about 2.1%.
MLL AF4-AF9 inh – inhibitors of human MLL-AF4/AF9 interaction; AlphaScreen, biotin-AF4 peptide binding to FLAG-AF9; P42568; inhibition, % at 10 µM; hit rate 0.47% among 350,000;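 active means every replicate reaching a set inhibition limit, whatever the replicate mean, cut at about 25% in these data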;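 further: 0% = plate neutral control median and 100% = total signal loss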
ERp5 inh – blocks human ERp5 reductase activity on insulin. Q15084. ERp5 insulin aggregation, absorbance 650 nm, 90 min. inhibition, % at 9.99 µM. hit rate 0.05% among 350,000. AID 651711;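 active means mean replicate inhibition above about 25%, with every replicate also reaching it, limit read from the data, passing the limit was not always enough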
FGF22 binding – binders of recombinant human FGF22 by thermal shift; Q9HCT0; SYPRO orange fluorescence; percent of sucrose octasulfate shift, DMSO zero; activity (Tm shift, normalised), % at 9.99 µM; hit rate 1.5% among 340,000;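 active means mean Tm shift, scaled 0 neutral to 100 positive control, at about 1.3% or above, every replicate too, limit read from the data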
PDI turbidity – blocks human protein disulfide isomerase activity. inhibition, % at 10 µM. PDI insulin aggregation turbidity, A650, 90 min. hit rate 0.052% among 350,000;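 active means mean inhibition across replicates of 30% or more, whatever share of single replicates reach that level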
Target sequence (P07237 whole entry, looked up): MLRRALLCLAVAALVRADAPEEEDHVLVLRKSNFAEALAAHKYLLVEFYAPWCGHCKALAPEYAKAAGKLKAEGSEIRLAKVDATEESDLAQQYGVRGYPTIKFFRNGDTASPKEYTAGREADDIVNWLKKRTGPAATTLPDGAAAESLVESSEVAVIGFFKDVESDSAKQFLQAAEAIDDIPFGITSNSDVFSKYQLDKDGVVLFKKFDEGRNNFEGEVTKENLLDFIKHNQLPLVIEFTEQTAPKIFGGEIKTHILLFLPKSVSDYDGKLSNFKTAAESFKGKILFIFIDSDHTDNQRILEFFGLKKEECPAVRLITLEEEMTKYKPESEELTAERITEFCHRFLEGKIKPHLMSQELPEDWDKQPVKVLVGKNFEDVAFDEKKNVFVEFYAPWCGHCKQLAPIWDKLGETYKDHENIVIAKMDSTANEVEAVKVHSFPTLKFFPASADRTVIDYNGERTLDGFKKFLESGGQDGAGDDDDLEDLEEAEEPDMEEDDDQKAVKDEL
ARNT-TACC3 inh – ARNT/TACC3 interaction disruption. AlphaScreen His-ARNT PAS-B/GST-TACC3 binding, luminescence; TACC3 fragment carries E629A point mutation. hit rate 0.66% among 390,000. AID 623870. inhibition, % at 9.99 µM. Q9Y6A5;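 active means mean inhibition of replicates at least 50% and at least half of replicates each reaching 50%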;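 further: 0% = complete ARNT plus TACC3 wells and 100% = ARNT alone without TACC3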
FN deposition inh – fibronectin deposition inhibition. AH1F fibroblasts, Alexa488-fibronectin deposition fluorescence, overnight. inhibition, % at 12.6 µM. hit rate 0.086% among 350,000;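 active means mean inhibition across replicates of 30% or more, regardless of how many single replicates reach that level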;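 further: positive control wells lacked labelled fibronectin entirely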
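Material: AH1F fibroblasts assembling fluorescent fibronectin matrix; amount: 10000 AH1F cells/well; medium: DMEM, 2% serum; reagent: Alexa488-fibronectin, 24 nM final in well; dosing: single compound dose, delivered by pin transfer; incubation: 1 h adhesion, overnight exposure; detection: fluorescence after three HBSS washes, excitation 485 nm, emission 525 nm; measure: fibronectin deposition inhibition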
Active calls of the source: *; ? = inconclusive; . = no result shown; + = active, no number; ! = a repeat was not active.

SMILES	MLL AF4-AF9 inh	ERp5 inh	FGF22 binding	PDI turbidity	ARNT-TACC3 inh	FN deposition inh
COc1ccc2nc3oc(C(=O)N4CCC5(CC4)OCCO5)cc3cc2c1	0	-4	44*	4	6	-6
Cc1ccccc1C(=O)N1Cc2ccccc2-n2nncc2C1	-1	1	0	0	.	-4
CC1=C2C[C@H]3[C@@H](CC=C4C[C@@H](O)CC[C@@]43C)[C@@H]2CC[C@]12O[C@@H]1C[C@H](C)CN[C@@H]1C2C (stereo partly drawn)	-1	-7	0	.	.	.
CNc1ccc2nc3ccccc3[n+](C)c2c1	9	0	0	10	68*	12
O=C(N/N=C/c1c(O)n(Cc2ccccc2)c(=O)[nH]c1=O)c1ccncc1	1	3	0	-2	.	5
O=C(NCCO)c1nsnc1NCCCl	-3	-1	43*	-2	11	9
O=C(O)[C@H]1[C@H](CO)[C@H]2Cn3c(ccc(C4=CCCC4)c3=O)[C@@H]1N2C(=O)Cc1ccccn1	-6	-4	.	.	-2	.
O=C(Cc1ccccn1)N1CCCCN2[C@H](CO)[C@@H](c3ccc(-c4ccc(F)cc4)cc3)[C@H]2C1	1	2	0	.	4	.
COc1ccc(NC(c2ccccc2F)P(=O)(Oc2ccccc2)Oc2ccccc2)cc1 (stereo not drawn)	0	2	44*	-10	-10	4
Cn1c(O)c(/C=N/NC(=O)c2ccncc2)c(=O)n(C)c1=S	5	0	.	-4	59*	1
O=C(Cc1cccnc1)N1CCCCN2[C@H](CO)[C@@H](c3ccc(/C=C/c4ccccc4)cc3)[C@@H]2C1	9	0	0	.	-4	.
CN1CC[C@@]2(C)c3cc(O)ccc3N(C)C2O1 (stereo partly drawn)	.	.	.	2	30*	.
COC(=O)[C@@H]1[C@@H](CO)[C@@H]2Cn3c(ccc(-c4cccc(OC)c4)c3=O)[C@H]1N2CC1CC1	1	-1	0	.	4	.
COC(=O)[C@H]1[C@H](CO)[C@H]2Cn3c(ccc(-c4ccccc4)c3=O)[C@@H]1N2CC1CCCCC1	2	1	0	.	-13	.
COc1cc2c(cc1OC)-c1c(OC)c(OC)cc3c1[C@H](C2)N(C)CC3	10	-1	0	4	69*	0
CN1CC[C@@]2(C)c3cc(O)ccc3N(C)[C@@H]12	?	-1	-1	-2	47*!	4
CC(=O)OC(C)(C)/C=C/C(=O)[C@](C)(O)C1[C@H](O)C[C@@]2(C)C3CC=C4C(C[C@H](O)C(=O)C4(C)C)[C@]3(C)C(=O)C[C@]12C (stereo partly drawn)	.	.	.	-2	-7	.
O=C(N/N=C/c1c(O)n(-c2ccccc2)c(=O)[nH]c1=O)c1ccncc1	.	.	.	2	71*	0
O=C1NC(=O)C(=Cc2ccc(OCCOc3ccc([N+](=O)[O-])cc3)cc2)C(=O)N1	2	3	1	-5	+	10
Cn1cc[n+](C)c1P(=S)(c1ccccc1)c1ccccc1	-3	5	0	4	-3	.
C[C@H](CO)N1C[C@H](C)[C@@H](CN(C)C(=O)Oc2ccccc2)OCc2ccccc2-c2c(n(C)c3ccccc23)C1=O	.	.	.	.	.	4
C/C(=N\N1CCCCCC1)c1c(O)n(-c2ccc(Cl)cc2)c(=O)[nH]c1=O	1	-1	0	4	-11	0
C=CCN1[C@@H]2CN(C(=O)NC(C)C)C[C@H]1C2c1ccccc1 (stereo partly drawn)	.	.	.	.	.	-5
CSCCC(c1nnnn1Cc1ccccc1)N1CCC(n2c(=O)[nH]c3ccccc32)CC1 (stereo not drawn)	4	3	1	.	.	3
O=C(NCC1=C(c2cccc3ccccc23)C[C@@H]2CC[C@H]1N2Cc1ccco1)c1ccc([N+](=O)[O-])cc1	25*	6	0	-10	.	-26
CCCC(=O)NC1=C(N2CC2)C(=O)C(NC(=O)CCC)=C(N2CC2)C1=O	0	5	0	-2	31	6
CN1CCN(c2ccc(Cl)cc2N)CC1	0	10	0	3	5	5
CCn1nc(-c2ccccc2)nc2c(=O)n(C)c(=O)nc1-2	.	.	.	.	-40	.
COc1ccc(NC(c2ccccc2)P(=O)(Oc2ccccc2)Oc2ccccc2)cc1 (stereo not drawn)	1	2	0	-11	-16	-2
C[C@]12CC[C@H](OS(=O)(=O)O)CC1=CC[C@@H]1[C@@H]2CC[C@]2(C)C(=O)CC[C@@H]12	-2	4	0	-4	-2	4
